Several values for one entry are separate records, joined by “and”; a condition that tells them apart may be missing. Equal entries are not always repeated. Where two headings read alike, the source gives them in different places.
Tests used:
[1] = cited from earlier work
recurrent GBM [2] = assay: Disease progression; assay type: in vivo, human; conditions: for PFS from start of Ribociclib: 600 mg/day, 21-days-on, 7-days-off after surgery; for OS from second surgery: other regimens off-study after progression
Procedure, shortened: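 Patients with Rb-positive recurrent tumors continued oral ribociclib, 600 mg/day, 21 days on and 7 days off per 28-day cycle, until progression or unacceptable toxicity. Follow-up MRI, including perfusion and diffusion-weighted images, was done after every two cycles. Progression was judged by the Response Assessment in Neuro-Oncology (RANO) criteria.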

Rb phosphorylation [3] = conditions: cultured cells, in vitro; cited from earlier work
[4] = assay type: in vivo, human
Procedure, shortened: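 Patients took oral ribociclib, 600 mg/day, for 8–21 days, with the last dose 4–8 h before surgery. Baseline blood was drawn before treatment and again within 1 h before surgery, then split into plasma and buffy coat. CSF was collected during surgery when feasible. Tumor core and infiltrating regions were located by stealth MRI and frozen. Total drug was measured by validated LC–MS/MS. Unbound drug equals fraction unbound × total.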

[5] = assay type: in vitro ADME, human
Procedure, shortened: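 Plasma and tumor homogenate came from patients dosed at ribociclib 600 mg/day for 8–21 days. Samples were collected 4–8 h after the last pre-surgical dose. Fraction unbound was determined by equilibrium dialysis across a 5-kDa cutoff regenerated cellulose membrane.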

RbS807/811 = assay: Immunohistochemistry for phospho-Rb in paired tumor specimens; assay type: in vivo, human
cell growth = conditions: suppression of cell growth in vitro; no reference given; cited from earlier work
Rb phosphorylation [6] = conditions: 900 mg/day for 5 days before surgery, 12 patients; ref Tien et al. 37; cited from earlier work
cell proliferation = conditions: 900 mg/day for 5 days before surgery, 12 patients; ref Tien et al. 37; cited from earlier work
[7] = Safety monitoring, adverse events graded by NCI CTCAE version 4.0; assay type: in vivo, human; conditions: for Cough / Creatinine increased / Edema, limbs / Gait disturbance / Generalized muscle weakness / Hyperglycemia / Musculoskeletal and connective tissue disorder—other: muscle pain / Nausea / Peripheral sensory neuropathy / Psychosis / Insomnia: count, prior to surgery and during treatment phase
Procedure, shortened: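 Participants with recurrent GBM took oral ribociclib, 600 mg once daily, for 8–21 days before resection. Rb-positive cases then continued on 21 days on and 7 days off per 28-day cycle. Throughout treatment, staff monitored complete blood counts, blood chemistry, 12-lead ECG, vital signs, Karnofsky status and physical exam. Adverse events were graded by NCI CTCAE v4.0 and assessed for expectedness and drug attribution.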

recurrent GBM [8] = conditions: three of 17 patients with recurrent GBM; 150 mg or 200 mg twice daily; cited from earlier work
[9] = system: recurrent Rb-positive GBM; conditions: 22 patients, 125 mg/day, 21-days-on, 7-days-off; cited from earlier work
GBM cell proliferation = conditions: 7 days before surgery, 4 matched samples; ref Taylor et al. 34; cited from earlier work
[10] = enhancing tumor, subject RIBO-001, mean of specimens
[11] = enhancing tumor, subject RIBO-003, mean of specimens
[12] = mean across all specimens, 600 mg QD 8–21 days
[13] = mean ± SD, all tumor specimens of three subjects
[14] = mean ± SD, assuming tumor tissue density of 1.04 g/mL
[15] = non-enhancing tumor, subject RIBO-001, mean of specimens
[16] = tumor core, subject RIBO-002, mean of specimens
[17] = tumor core, subject RIBO-003, mean of specimens

For CN(C)C(=O)c1cc2cnc(Nc3ccc(N4CCNCC4)cn3)nc2n1C1CCCC1 [ribociclib], the “Mean unbound ribociclib fraction in plasma” value ([1]; CV = 17.6%) is given as 12.7%, the “Mean unbound ribociclib fraction in tumor tissues” value ([1]; CV = 23%) is given as 4.6% and the Disease progression (recurrent GBM [2]; all three participants, ribociclib monotherapy) is given as “all experienced early disease progression”. For the same compound, the “PFS from start of Ribociclib” value (recurrent GBM [2]; participant 001) was 2 months, the “OS from second surgery” value (recurrent GBM [2]; participant 001) was 10 months and the “PFS from start of Ribociclib” value (recurrent GBM [2]; participant 002) was 5 months. For the same compound, the “OS from second surgery” value (recurrent GBM [2]; participant 002) was 19 months, the “PFS from start of Ribociclib” value (recurrent GBM [2]; participant 003) was 2 months and the “OS from second surgery” value (recurrent GBM [2]; participant 003) was 12 months. The “Ribociclib (total drug) sufficient to suppress Rb phosphorylation” value (Rb phosphorylation [3]) was 200 nM, the “Mean unbound ribociclib concentration in CSF” value ([4]; 600 mg QD 8–21 days, one CSF sample) was 0.632 µM and 0.63 µM and the “Ribociclib CSF concentration relative to the IC50 for inhibition of CDK4/6” value ([4]; CSF) was “> fivefold”. The “Total ribociclib (CSF ribociclib concentration)” value ([4]; CSF collected during surgery, subject RIBO-003, 600 mg QD, 14 days) was 0.63 µM, the “Total drug tumor (mean concentration)” value [4, 10] was 17.97 nmol/g and the “Unbound drug tumor (mean concentration)” value [4, 10] was 0.79 nmol/g. The “Total drug tumor (mean concentration)” value ([4]; enhancing tumor, subject RIBO-002, mean of specimens) was 24.73 nmol/g, the “Total drug tumor (mean concentration)” value [4, 11] was 29.99 nmol/g and the “Unbound drug tumor (mean concentration)” value [4, 11] was 1.29 nmol/g. The Kp ([4]; human, CSF / unbound plasma, oral, 600 mg/day, CSF/unbound plasma concentration ratio, one patient, 0.63/0.49) was 1.29, the “Mean unbound ribociclib concentration in MRI-enhancing tumor” value [4, 12] was 1.242 nmol/g and the “Mean unbound ribociclib concentration in MRI-non-enhancing tumor” value [4, 12] was 0.484 nmol/g and 0.48 nmol/g. The “Mean unbound ribociclib concentration in tumor core” value [4, 12] was 1.526 nmol/g, the “Mean concentration of unbound ribociclib in MRI-enhancing tumor or core” value ([4]; mean across all subjects, reported herein, 600 mg/day) was 1.33 nmol/g and the “Mean unbound ribociclib concentration in plasma” value ([4]; mean across participants, 600 mg QD 8–21 days) was 0.337 µM. For the same compound, the “Tumor tissue concentration of total ribociclib” value [4, 13] was 23.42 ± 10.79 nmol/g, the “Tumor tissue concentration of unbound ribociclib” value [4, 13] was 1.24 ± 0.64 nmol/g and the “Tumor tissue concentration of total ribociclib” value [4, 14] was 24.36 ± 11.22 µM. The “Unbound ribociclib intra-tumor drug concentration” value [4, 14] was 1.29 ± 0.67 µM, the “Unbound concentration in non-enhancing tumor relative to the IC50 for inhibition of CDK4/6” value ([4]; non-enhancing tumor) was “> fivefold” and the “Total drug tumor (mean concentration)” value [4, 15] was 8.86 nmol/g. The “Unbound drug tumor (mean concentration)” value [4, 15] was 0.48 nmol/g, the Total ribociclib ([4]; plasma, day of surgery, subject RIBO-001, 600 mg QD, 8 days before surgery) was 3.65 µM and the Total ribociclib ([4]; plasma, day of surgery, subject RIBO-002, 600 mg QD, 12 days before surgery) was 1.26 µM. The Total ribociclib ([4]; plasma, day of surgery, subject RIBO-003, 600 mg QD, 14 days before surgery) was 5.44 µM, the Total ribociclib ([4]; tumor core specimen, subject RIBO-001, 600 mg QD, 8 days, 4–8 h after last dose) was 16.30 nmol/g and the “Total drug tumor (mean concentration)” value ([4]; tumor core, subject RIBO-001) was 16.30 nmol/g. For the same compound, the “Unbound drug tumor (mean concentration)” value ([4]; tumor core, subject RIBO-001) was 0.82 nmol/g, the “Total drug tumor (mean concentration)” value [4, 16] was 33.03 nmol/g and the “Unbound drug tumor (mean concentration)” value [4, 16] was 2.11 nmol/g. The “Total drug tumor (mean concentration)” value [4, 17] was 21.65 nmol/g, the “Unbound drug tumor (mean concentration)” value [4, 17] was 1.30 nmol/g and the Fraction unbound ([5]; enhancing tumor specimens, subject RIBO-001) was 3.9%. The Fraction unbound ([5]; enhancing tumor specimens, subject RIBO-002) was 6.4% and 5.8% and 5.4%, the Fraction unbound ([5]; enhancing tumor specimens, subject RIBO-003) was 4.1% and 4.3% and the Fraction unbound ([5]; human, plasma, Fraction unbound, subject RIBO-001) was 0.102. It also gave a Fraction unbound ([5]; human, plasma, Fraction unbound, subject RIBO-002) of 0.119, a Fraction unbound ([5]; human, plasma, Fraction unbound, subject RIBO-003) of 0.09 and a Fraction unbound ([5]; non-enhancing tumor specimens, subject RIBO-001) of 4.2%. The Fraction unbound ([5]; tumor core specimens, subject RIBO-003) was 6.3%, the “Inhibition of tumor tissue CDK4/6 activity (phospho-Rb IHC) or cell proliferation (Ki-67 IHC)” value (RbS807/811; 600 mg/day monotherapy, archived vs post-ribociclib tumor tissue) was “did not consistently inhibit” and the “Proportion of phospho-Rb-positive tumor cells and phospho-Rb histoscores, ribociclib-treated vs. baseline tumors” value (RbS807/811; 8–21 days of ribociclib 600 mg/day, three subjects, Fig. S1A) was “Two of the three subjects showed a decrease”. For the same compound, the GI50 (cell growth) was 276 nM, the “Change in Rb phosphorylation, archived vs post-ribociclib tumor” value (Rb phosphorylation [6]) was “significant decrease” and the “Change in cell proliferation, archived vs post-ribociclib tumor” value (cell proliferation) was “significant decrease”. For the same compound, the “Grade of all observed adverse events” value ([7]; CTCAE v4.0, three participants, 600 mg/day) was ≤ 2 grade, the Cough ([7]; Grade 1) was 1 and the Creatinine increased ([7]; Grade 1) was 0. The “Edema, limbs” value ([7]; Grade 1) was 1, the Gait disturbance ([7]; Grade 1) was 0 and the Generalized muscle weakness ([7]; Grade 1) was 0. The Hyperglycemia ([7]; Grade 1) was 0, the “Musculoskeletal and connective tissue disorder—other: muscle pain” value ([7]; Grade 1) was 1 and the Nausea ([7]; Grade 1) was 1. The Peripheral sensory neuropathy ([7]; Grade 1) was 1, the Psychosis ([7]; Grade 1) was 1 and the Creatinine increased ([7]; Grade 2) was 1. The “Edema, limbs” value ([7]; Grade 2) was 0, the Gait disturbance ([7]; Grade 2) was 1 and the Generalized muscle weakness ([7]; Grade 2) was 1. For the same compound, the Hyperglycemia ([7]; Grade 2) was 1, the Insomnia ([7]; Grade 2) was 1 and the “Musculoskeletal and connective tissue disorder—other: muscle pain” value ([7]; Grade 2) was 0. For the same compound, the Nausea ([7]; Grade 2) was 0, the Peripheral sensory neuropathy ([7]; Grade 2) was 0 and the Cough ([7]; Total) was 1. For the same compound, the Creatinine increased ([7]; Total) was 1, the “Edema, limbs” value ([7]; Total) was 1 and the Gait disturbance ([7]; Total) was 1. It also gave a Generalized muscle weakness ([7]; Total) of 1, a Hyperglycemia ([7]; Total) of 1 and an Insomnia ([7]; Total) of 1. For the same compound, the “Musculoskeletal and connective tissue disorder—other: muscle pain” value ([7]; Total) was 1, the Nausea ([7]; Total) was 1 and the Peripheral sensory neuropathy ([7]; Total) was 1. The Psychosis ([7]; Total) was 1, the Serious adverse events ([7]; three participants, 600 mg/day) was “No participants experienced serious adverse events” and the “Withdrawal from the study due to adverse events” value ([7]; three participants, 600 mg/day) was “No participants withdrew”.

For CCN1CCN(Cc2ccc(Nc3ncc(F)c(-c4cc(F)c5nc(C)n(C(C)C)c5c4)n3)nc2)CC1 [abemaciclib], the “Best response: duration of stable disease” value (recurrent GBM [8]) is given as ≥ 24 weeks.

For CC(=O)c1c(C)c2cnc(Nc3ccc(N4CCNCC4)cn3)nc2n(C2CCCC2)c1=O [palbociclib], the “Median PFS” value [9] is given as 5.1 weeks, the OS [9] is given as 15.4 weeks and the “Change in GBM cell proliferation by Ki-67 IHC” value (GBM cell proliferation) is given as “did not produce significant changes”. For the same compound, the “Tumor drug concentrations vs pharmacologically active level” value (GBM cell proliferation) was “exceeded those felt to be pharmacologically active”.
